Screening results (PubChem BioAssay)
This excerpt belongs to a sample that is enriched for hits.
RORA inh = blocks the human nuclear receptor RORA; P35398; 0.43% of 65,000 active; CHO-K1 Gal4-RORA LBD luciferase reporter, luminescence; inhibition, % at 10 µM;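 active = inhibition above the mean of all tested compounds plus 3 SD, cut at about 52% in these data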;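 also: 0% = RORA-transfected cells with DMSO and 100% = mock-transfected cells lacking RORA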
Target sequence (P35398 whole entry, looked up, the tested form may be a part): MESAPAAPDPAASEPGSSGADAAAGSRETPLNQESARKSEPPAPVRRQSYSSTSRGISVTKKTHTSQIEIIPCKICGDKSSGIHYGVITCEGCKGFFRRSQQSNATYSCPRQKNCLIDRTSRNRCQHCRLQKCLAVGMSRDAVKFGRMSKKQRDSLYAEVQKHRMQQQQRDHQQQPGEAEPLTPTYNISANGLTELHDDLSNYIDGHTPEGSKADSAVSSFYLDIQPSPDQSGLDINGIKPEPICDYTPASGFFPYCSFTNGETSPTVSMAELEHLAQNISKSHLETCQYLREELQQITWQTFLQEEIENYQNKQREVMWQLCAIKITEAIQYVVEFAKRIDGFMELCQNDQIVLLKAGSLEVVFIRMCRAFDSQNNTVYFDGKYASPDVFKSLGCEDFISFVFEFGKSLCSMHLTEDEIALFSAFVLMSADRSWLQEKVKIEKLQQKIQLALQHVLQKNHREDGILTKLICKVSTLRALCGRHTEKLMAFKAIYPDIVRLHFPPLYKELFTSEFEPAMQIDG
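System: transiently transfected CHO-K1 cells, Gal4-DBD/human RORA-LBD fusion plus 5xGal4-luciferase reporter. Doses: one dose of 10 µM final. Timing: 20 h compound treatment, 37 °C. Measured by: luminescence. Evaluation: % inhibition of basal luciferase versus +RORA/-RORA DMSO controls. Benchmarks: mock-transfected cells as 100%, +RORA DMSO cells as 0%. Replicates: single test per compound.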
The depositor's hits bear a star.

SMILES | RORA inh
Cc1ccc(C)c(-c2nc3cc(N)ccc3o2)c1 | 13
CCCC(=O)Nc1ccccc1-c1nnn(CC(=O)Nc2ccc(OC)cc2)n1 | -36
Cc1ccc2c(c1)nnn2C1CCN(S(C)(=O)=O)CC1 | 16
COC(=O)c1[nH]c2cc(OC)ccc2c1NC(=O)CCN1CCCC(C)(C)C1 | 27
O=c1cc(CN2CCN(Cc3ccccc3)CC2)c2cc(Cl)ccc2o1 | -7
CC1CCCN(c2ncnc3c2cnn3-c2ccccc2)C1 (stereo not drawn) | 57*
CS(=O)(=O)c1nc(-c2ccco2)cc(C(F)(F)F)n1 | 54*
Cc1c(C(O)CN2CCC(C(N)=O)CC2)c2ccccc2n1C (stereo not drawn) | -9
Cc1nc(NC(=O)C2CC3CCCC(C2)C3=O)sc1C (stereo not drawn) | -62
Cc1ccc2c(c1)nnn2C1CCN(S(=O)(=O)c2ccc(C(=O)N3C(C)CCCC3C)cc2)CC1 (stereo not drawn) | 63*
CC(=O)Nc1nc2cc3c(cc2s1)OCO3 | -72
CCOc1ccc(OCc2cccc(C(=O)N3CCOCC3)c2)cc1 | 77*
Cn1c(=O)n(Cc2ccccc2)c(=O)c2c1nc1n2CCS1 | 16
O=C(Cc1ccccc1)Nc1nc(-c2cccs2)cs1 | -67
COc1cc2c(cc1OC)CN(C(=O)NS(=O)(=O)c1ccc(C)cc1)CC2 | 2
O=C(Oc1ccc(-c2ccccc2)cc1)N1CCOCC1 | -61
CC1(C)Cc2ccccc2C(/C(=N/O)C(N)=O)=N1 | -7
CNC(=O)CCc1nc(-c2ccc(C(C)(C)C)cc2)no1 | 89*
Cc1ccc(-c2cc(-c3ccccc3Cl)c(C#N)c(N)n2)o1 | 14
Cc1cc(NC(=O)c2ccc3c(c2)OCCO3)no1 | 59*
CCCOc1ccccc1C1CC(=O)Nc2cc3c(cc21)OCCO3 (stereo not drawn) | 60*
Cc1ccc(-c2cn3nc(C)c(C)nc3n2)cc1 | 74*
CCCCN(C)S(=O)(=O)c1ccc(C(=O)Nc2nnc(CSC)o2)cc1 | -7
COc1ccc(-c2nc(CSCC(=O)NCc3ccco3)c(C)o2)cc1 | 72*
c1ccc2c(c1)[nH]c1nc3nncn3nc12 | -2
SMILES | RORA inh
c1ccc(Cn2c(-c3ccco3)nc3nc4ccccc4nc32)cc1 | -75
C(=N\n1cnnc1)/c1cccc(Oc2ccccc2)c1 | 3
COc1ccc(C(=O)CCC(=O)O)cc1 | 18
COc1ccc(NC(=O)Nc2cccc(OC)c2)cc1 | -68
COc1ccc(S(=O)(=O)N2CCCC(C(=O)NCc3ccncc3)C2)cc1Cl (stereo not drawn) | 9
Cc1cc(C)cc(Nc2ccc(C(=O)O)cc2N)c1 | 71*
Cc1ccc2nc(NC(=O)c3ccc(Cl)s3)sc2c1 | -86
COc1ccc(C(O)P(=O)(O)CCc2ccccc2)cc1 (stereo not drawn) | -52
CC(C)OC(=O)CSc1ncnc2c1cnn2Cc1ccccc1 | 17
O=C(CSc1nc2ccccc2[nH]1)N1CCCCC1 | -52
Cc1nnc(SCc2ccccc2Cl)n1CC1CCCO1 (stereo not drawn) | 6
Cc1ccccc1C(=O)Nc1ccc(Br)cn1 | -67
Oc1ccccc1N=Cc1ccc[nH]1 | -1
Nc1ccc(Nc2ccccc2N)cc1 | -10
COC(=O)c1ccc(C(C(=O)NCc2ccccc2)N(Cc2ccco2)C(=O)c2cnccn2)cc1 (stereo not drawn) | -23
CCc1c(C)nc2cc(-c3ccc(OC)cc3)[nH]n2c1=O | -58
COc1ccc2cc(C3(C)NC(=O)N(CC(=O)NCc4ccco4)C3=O)ccc2c1 (stereo not drawn) | -1
Cn1c(NCc2ccccc2)nc2c1c(=O)n(Cc1ccc(Br)cc1)c(=O)n2C | 7
O=c1cc(CSc2nnnn2-c2ccccc2)nc2scc(-c3ccccc3)n12 | -7
O=C(Nc1ccc(S(=O)(=O)N2CCCC2)cc1)c1ccc(CN2CCOCC2)cc1 | 20
COC(=O)C1=C(C)N=c2s/c(=C/c3cccs3)c(=O)n2C1c1cccs1 (stereo not drawn) | 1
CCOc1ccc(NC(=O)c2ccccc2OC)cc1 | -49
Cc1ccc2[nH]c(=O)c3cc(C(=O)N(C)Cc4ccco4)sc3c2c1 | -8
COc1ccccc1CCC(=O)Nc1nc2ccccc2[nH]1 | -19
CCCCOc1ccc(C2(C)CC(=O)NC2=O)cc1 (stereo not drawn) | -15
SMILES | RORA inh
Cc1nc2nc(COc3ccccc3)[nH]n2c(=O)c1Cl | 26
CCCNc1nc2c(c(=O)n(C)c(=O)n2C)n1Cc1cccc(C)c1 | 55*
Cc1ccc(-c2nnc(SCC(=O)Nc3ccccc3F)o2)cc1 | 63*
CCN(CC)S(=O)(=O)c1ccc(NC(=O)CN(c2ccc(OC)cc2OC)S(C)(=O)=O)cc1 | -12
Cc1ccc(-c2nc(CS(=O)CC(=O)NCc3ccccc3)c(C)o2)cc1 (stereo not drawn) | -13
CCCC(=O)Nc1ccc(C(=O)N2CCCC2)cc1 | 6
Cc1nc2ccc(S(=O)(=O)NCC(=O)N3CCc4ccccc4C3)cc2s1 | -16
c1ccc(CN2CCN(c3nc(-c4ccccc4)nc(-n4ccnc4)n3)CC2)cc1 | 22
CCOC(=O)c1c(C)[nH]c(C(=O)C(C)OC(=O)c2cccc(OCc3c(C)noc3C)c2)c1C (stereo not drawn) | 56*
Cc1ccc(Cn2ccc(NC(=O)c3cc(-c4ccc5c(c4)OCO5)on3)n2)cc1 | 28
CCn1cc(C(=O)NCCCN2CC(C)CC(C)C2)c2cc(OC)c(OC)cc2c1=O (stereo not drawn) | 14
Cc1nc(NCc2ccco2)[nH]c(=O)c1CCC(C)C | -22
O=C(c1cc(-c2ccc(Cl)c(Cl)c2)on1)N1CCCC1 | -60
O=C(Nc1ccc2c(c1)oc1ccccc12)c1ccc(Br)o1 | -68
CCCCCCOc1ccc(OCC(O)CN2C(=O)NC(C)(C)C2=O)cc1 (stereo not drawn) | -62
O=C(Nc1ccccc1C(=O)NCc1ccco1)NC1CCCCC1 | 7
COc1ccc(C(=O)NC(=O)Nc2cc(C)ccn2)cc1 | 70*
CC1=CC(=C2C(=O)c3ccccc3C2=O)C=C(C)O1 | -57
Cc1cccc(NC(=O)Nc2ccc(C#N)cc2)n1 | 60*
CCOC(=O)c1sc(NC(=O)c2c(C)nn(Cc3ccccc3)c2C)cc1C | -22
COc1ccc(S(=O)(=O)N2CCC(n3cnc4cc(C(F)(F)F)ccc43)CC2)cc1 | 18
CS(=O)(=O)Nc1ccc(C(=O)Nc2ccccc2C(=O)N2CCCC2)cc1 | -2
CC(=O)c1c(C)[nH]c(C(=O)Nc2ccc(C)cn2)c1C | 73*
C=C(C)COc1ccc(-c2[nH]ncc2Oc2ccccc2OC)c(O)c1 | 7
Cc1nnc(SCC(=O)N2CCN(Cc3ccccc3)CC2)s1 | -14
CN1CCN(S(=O)(=O)c2cccc(C(=O)Nc3sc4c(c3C(N)=O)CCCC4)c2)CC1 | -10
O=C1CCC(=O)N1CNc1cccnc1 | 4
Cc1[nH]c2ccc(-c3nnc(SCC(=O)c4ccccc4F)o3)cc2c1C | -7
Cc1ccc(CS(=O)(=O)CCC(=O)NCCCN2CCCC2=O)cc1 | -3
